Test results: ChEMBL document CHEMBL1782044, “Aspartic vinyl sulfones: inhibitors of a caspase-3-dependent pathway” (Eur J Med Chem, 2011)
Activity calls are given as the source filed them. The rule behind the calls is not given here.

system: Saccharomyces cerevisiae; test: Growth stimulation in Saccharomyces cerevisiae CG379 transformed with empty vector at 5 to 100 uM after 2 days; format: organism-based; conditions: in vivo, 48 h

Row | Compound | Activity [%]
1 | CC[C@H](C)[C@H](NC(=O)OCc1ccccc1)C(=O)N[C@H](/C=C/S(=O)(=O)c1ccccc1)CC(=O)O | 1.9
2 | CC[C@H](C)[C@H](NC(=O)OCc1ccccc1)C(=O)N[C@H](/C=C/S(C)(=O)=O)CC(=O)O | -3.3
3 | CC(C)[C@H](NC(=O)OCC1c2ccccc2-c2ccccc21)C(=O)N[C@H](/C=C/S(C)(=O)=O)CC(=O)O | -7
4 | CS(=O)(=O)/C=C/[C@H](CC(=O)O)NC(=O)OCC1c2ccccc2-c2ccccc21 | 1.7
5 | CC(C)[C@H](NC(=O)OCC1c2ccccc2-c2ccccc21)C(=O)N[C@H](/C=C/S(=O)(=O)c1ccccc1)CC(=O)O | 1.3
6 | O=C(O)C[C@@H](/C=C/S(=O)(=O)c1ccccc1)NC(=O)OCC1c2ccccc2-c2ccccc21 | 2.8
7 | CC(C)[C@H](NC(=O)OCc1ccccc1)C(=O)N[C@H](/C=C/S(C)(=O)=O)CC(=O)O | -1

system: Saccharomyces cerevisiae; test: Growth stimulation in Saccharomyces cerevisiae CG379 transformed with empty vector at 5 to 50 uM after 2 days; format: organism-based; conditions: in vivo, 48 h

Row | Compound | Activity [%]
8 | CC(=O)N[C@@H](CC(=O)O)C(=O)N[C@@H](CCC(=O)O)C(=O)N[C@H](C(=O)N[C@@H](CC(=O)O)C(=O)CCl)C(C)C | 1.7

molecular target: T1, Caspase-3 (Homo sapiens) (UniProt P42574); test: Inhibition of human recombinant caspase-3 assessed as fluorescent 7-amido-4-methylcoumarin release using Ac-DEVD-AMC as peptide substrate at <200 uM by fluorometric assay; conditions: not given
T1 sequence (whole entry): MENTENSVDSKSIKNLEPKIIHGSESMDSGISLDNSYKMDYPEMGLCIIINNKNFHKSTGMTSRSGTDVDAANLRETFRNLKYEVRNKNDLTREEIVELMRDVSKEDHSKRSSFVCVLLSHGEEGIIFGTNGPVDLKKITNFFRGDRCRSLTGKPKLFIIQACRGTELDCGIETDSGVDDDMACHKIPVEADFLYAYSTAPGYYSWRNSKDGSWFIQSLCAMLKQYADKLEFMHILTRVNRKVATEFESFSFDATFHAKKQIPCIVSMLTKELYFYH
Method in brief: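 Recombinant human caspase-3 (stock 10 U/ml in assay buffer) mixed with inhibitor at various concentrations. Reaction started with AMC substrate at 200 (final). Buffer was 20 mM HEPES, 2 mM EDTA, 0.1% CHAPS, 5 mM DTT, pH 7.4. AMC release followed continuously at 37 °C by fluorescence, excitation 360 nm and emission 460 nm. IC50 determined.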

Row | Compound | inhibition
9 | CC(C)[C@H](NC(=O)OCC1c2ccccc2-c2ccccc21)C(=O)N[C@H](C(=O)N[C@H](/C=C/S(C)(=O)=O)CC(=O)O)C(C)C | inactive
10 | C[C@H](NC(=O)OCC1c2ccccc2-c2ccccc21)C(=O)N[C@H](/C=C/S(=O)(=O)c1ccccc1)CC(=O)O | inactive
11 | C[C@H](NC(=O)OCc1ccccc1)C(=O)N[C@H](/C=C/S(C)(=O)=O)CC(=O)O | inactive
12 | C[C@H](NC(=O)OCC1c2ccccc2-c2ccccc21)C(=O)N[C@H](/C=C/S(C)(=O)=O)CC(=O)O | inactive
13 | CC[C@H](C)[C@H](NC(=O)OCC1c2ccccc2-c2ccccc21)C(=O)N[C@H](/C=C/S(C)(=O)=O)CC(=O)O | inactive
14 | C[C@H](NC(=O)OCc1ccccc1)C(=O)N[C@H](/C=C/S(=O)(=O)c1ccccc1)CC(=O)O | inactive
15 | CC[C@H](C)[C@H](NC(=O)OCC1c2ccccc2-c2ccccc21)C(=O)N[C@H](/C=C/S(=O)(=O)c1ccccc1)CC(=O)O | inactive
16 | CC(C)[C@H](NC(=O)OCC1c2ccccc2-c2ccccc21)C(=O)N[C@H](C(=O)N[C@H](/C=C/S(=O)(=O)c1ccccc1)CC(=O)O)C(C)C | inactive
